One block for each compound: values may come before it. Calls of active or inactive are those of the source. No cut-off for these calls is given here.
What was measured:
[1] = target: Muscarinic acetylcholine receptor M2 (Homo sapiens) (UniProt P08172); assay: Displacement of [3H]NMS from human muscarinic acetylcholine receptor M2 expressed in CHOK9 cells at <100 uM after 3 hrs by liquid scintillation counting assay
[2] = target: Muscarinic acetylcholine receptor M2 (Homo sapiens) (UniProt P08172); assay: Displacement of [3H]UNSW-MK259 from human muscarinic acetylcholine receptor M2 expressed in CHOK9 cells at <100 uM after 3 hrs by liquid scintillation counting assay
[3] = target: T1, Muscarinic acetylcholine receptor M2 (Homo sapiens, UniProt P08172); assay: Binding affinity to human muscarinic acetylcholine receptor M2 expressed in CHOK9 cell suspension after 2 hrs by liquid scintillation counting assay; settings: read-out: Kd(app)
T1 sequence (P08172 whole entry): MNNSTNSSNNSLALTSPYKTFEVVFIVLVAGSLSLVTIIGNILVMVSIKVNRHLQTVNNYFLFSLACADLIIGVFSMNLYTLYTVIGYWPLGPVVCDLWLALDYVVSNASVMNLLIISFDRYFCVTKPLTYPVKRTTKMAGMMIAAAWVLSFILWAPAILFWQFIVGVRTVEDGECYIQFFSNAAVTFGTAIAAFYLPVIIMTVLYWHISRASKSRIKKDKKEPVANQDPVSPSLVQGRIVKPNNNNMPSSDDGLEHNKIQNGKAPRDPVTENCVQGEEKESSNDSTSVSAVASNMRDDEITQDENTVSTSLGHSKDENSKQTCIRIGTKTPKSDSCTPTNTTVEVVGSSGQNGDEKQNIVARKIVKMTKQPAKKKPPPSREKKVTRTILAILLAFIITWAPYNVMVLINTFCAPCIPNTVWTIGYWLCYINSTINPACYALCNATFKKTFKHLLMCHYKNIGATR

[4] = target: T1, Muscarinic acetylcholine receptor M2; assay: Binding affinity to human muscarinic acetylcholine receptor M2 expressed in live adherent CHOK9 cells assessed as saturation binding after 2 hrs by liquid scintillation counting assay
[5] = target: T2, Muscarinic acetylcholine receptor M4 (Homo sapiens, UniProt P08173); assay: Binding affinity to human muscarinic acetylcholine receptor M4 expressed in CHOK9 cells after 2 hrs by liquid scintillation counting assay; assay type: cell-based
T2 sequence (P08173 whole entry): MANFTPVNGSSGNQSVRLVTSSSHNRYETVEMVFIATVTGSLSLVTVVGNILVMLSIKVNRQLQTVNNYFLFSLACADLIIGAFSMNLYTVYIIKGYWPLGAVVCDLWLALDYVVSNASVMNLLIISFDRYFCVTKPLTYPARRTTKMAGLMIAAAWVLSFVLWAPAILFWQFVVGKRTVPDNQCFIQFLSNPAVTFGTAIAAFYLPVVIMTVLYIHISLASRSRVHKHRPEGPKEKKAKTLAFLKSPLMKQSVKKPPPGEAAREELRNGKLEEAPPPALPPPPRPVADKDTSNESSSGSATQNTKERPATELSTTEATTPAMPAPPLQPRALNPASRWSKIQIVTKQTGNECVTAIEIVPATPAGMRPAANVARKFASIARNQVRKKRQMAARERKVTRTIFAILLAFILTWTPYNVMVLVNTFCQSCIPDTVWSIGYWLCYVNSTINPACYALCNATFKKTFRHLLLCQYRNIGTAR

[6] = target: T1, Muscarinic acetylcholine receptor M2; assay: (§1) Binding affinity to human muscarinic acetylcholine receptor M2 expressed in live adherent CHOK9 cells after 2 hrs by liquid scintillation counting assay; assay type: cell-based
Summary of the method: (§2)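 Live adherent CHO-hM2 cells in L15 medium with 1% BSA, 23 ± 1 °C, 2 h incubation. Competition at 2 nM radioligand; additional 4, 8, 15 and 30 nM in W84 experiments. […] Saturation data fitted one-site; competition by four-parameter logistic fits; at least three experiments in triplicate.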

[7] = target: T1, Muscarinic acetylcholine receptor M2; assay: (§3) Displacement of [3H]NMS from human muscarinic acetylcholine receptor M2 expressed in CHOK9 cells after 3 hrs by liquid scintillation counting assay; assay type: cell-based
[8] = target: T1, Muscarinic acetylcholine receptor M2; assay: (§4) Binding affinity to human muscarinic acetylcholine receptor M2 expressed in CHOK9 cell homogenate after 2 hrs by liquid scintillation counting assay; settings: read-out: Kd(app)
Summary of the method: (§5)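 CHO-hM2 cell homogenates (25–30 μg protein/well) in L15 medium with 1% BSA, 23 ± 1 °C, 2 h with tritiated dimeric radioligand. Competition used 0.5 nM radioligand; additional 0.4, 1, 2 and 4 nM in W84 experiments. […] Four-parameter logistic fits; at least three experiments in triplicate.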

[9] = target: T1, Muscarinic acetylcholine receptor M2; assay: Ratio of binding affinity to human muscarinic acetylcholine receptor M2 expressed in CHOK9 cells assessed as dissociation rate constant to binding affinity to human muscarinic acetylcholine receptor M2 expressed in CHOK9 cells assessed as association rate constant; assay type: cell-based
[10] = target: T3, Muscarinic acetylcholine receptor M2 (Homo sapiens) (UniProt P08172); assay: as §3; assay type: cell-based
T3 sequence (whole entry): T1 sequence (P08172 whole entry)

[11] = target: T2, Muscarinic acetylcholine receptor M4; assay: Displacement of [3H]NMS from human muscarinic acetylcholine receptor M4 expressed in CHOK9 cells after 3 hrs by liquid scintillation counting assay; assay type: cell-based
[12] = target: T3, Muscarinic acetylcholine receptor M2 (Homo sapiens); assay: Binding affinity to human muscarinic acetylcholine receptor M2 expressed in CHOK9 cell homogenates at Kd in presence of 500-fold excess atropine after 2 hrs by liquid scintillation counting assay relative to control; settings: tested as the 3H-labelled form
Summary of the method: as §5

[13] = target: T3, Muscarinic acetylcholine receptor M2 (Homo sapiens); assay: as §1; assay type: cell-based; settings: tested as the 3H-labelled form
Summary of the method: as §2

[14] = target: T4, Muscarinic acetylcholine receptor M5 (Homo sapiens, UniProt P08912); assay: Displacement of [3H]NMS from human muscarinic acetylcholine receptor M5 expressed in CHOK9 cells after 3 hrs by liquid scintillation counting assay; assay type: cell-based
T4 sequence (P08912 whole entry): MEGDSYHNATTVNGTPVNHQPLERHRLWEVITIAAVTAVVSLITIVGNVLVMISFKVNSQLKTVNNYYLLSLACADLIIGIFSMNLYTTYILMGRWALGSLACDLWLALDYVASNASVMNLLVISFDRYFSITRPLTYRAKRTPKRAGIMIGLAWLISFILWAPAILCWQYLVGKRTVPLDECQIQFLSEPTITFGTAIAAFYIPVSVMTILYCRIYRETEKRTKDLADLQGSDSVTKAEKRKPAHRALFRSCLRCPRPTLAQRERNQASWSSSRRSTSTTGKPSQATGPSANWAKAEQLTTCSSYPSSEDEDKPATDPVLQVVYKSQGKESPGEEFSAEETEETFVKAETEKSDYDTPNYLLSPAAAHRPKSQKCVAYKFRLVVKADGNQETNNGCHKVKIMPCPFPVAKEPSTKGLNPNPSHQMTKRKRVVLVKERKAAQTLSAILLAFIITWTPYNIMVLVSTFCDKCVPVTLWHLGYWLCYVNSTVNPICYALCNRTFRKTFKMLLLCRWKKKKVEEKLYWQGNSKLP

[15] = target: T3, Muscarinic acetylcholine receptor M2 (Homo sapiens); assay: as §4; settings: tested as the 3H-labelled form
Summary of the method: as §5

[16] = target: T5, Muscarinic acetylcholine receptor M1 (Homo sapiens, UniProt P11229); assay: Displacement of [3H]NMS from human muscarinic acetylcholine receptor M1 expressed in CHOK9 cells after 3 hrs by liquid scintillation counting assay; assay type: cell-based
T5 sequence (P11229 whole entry): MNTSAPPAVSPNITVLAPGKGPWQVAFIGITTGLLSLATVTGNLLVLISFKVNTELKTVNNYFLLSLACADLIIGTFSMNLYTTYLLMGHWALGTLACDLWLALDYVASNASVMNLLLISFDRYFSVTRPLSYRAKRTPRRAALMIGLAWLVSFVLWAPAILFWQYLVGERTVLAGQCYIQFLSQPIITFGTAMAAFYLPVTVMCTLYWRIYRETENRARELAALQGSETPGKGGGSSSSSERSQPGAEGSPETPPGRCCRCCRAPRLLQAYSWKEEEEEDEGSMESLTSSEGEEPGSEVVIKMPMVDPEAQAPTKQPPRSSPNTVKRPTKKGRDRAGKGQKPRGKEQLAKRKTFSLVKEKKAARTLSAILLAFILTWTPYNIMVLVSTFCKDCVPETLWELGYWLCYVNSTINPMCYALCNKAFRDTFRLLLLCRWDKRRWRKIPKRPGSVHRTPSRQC

[17] = target: Muscarinic acetylcholine receptor M3 (Homo sapiens, UniProt P20309); assay: Displacement of [3H]NMS from human muscarinic acetylcholine receptor M3 expressed in CHOK9 cells after 3 hrs by liquid scintillation counting assay; assay type: cell-based
[18] = target: T3, Muscarinic acetylcholine receptor M2 (Homo sapiens); assay: Binding affinity to human muscarinic acetylcholine receptor M2 expressed in live adherent CHOK9 cells at Kd in presence of 500-fold excess atropine after 2 hrs by liquid scintillation counting assay relative to control; assay type: cell-based; settings: tested as the 3H-labelled form
Summary of the method: as §2

[19] = Chemical stability of the compound in PBS buffer at pH 7.4 after 48 hrs by HPLC analysis; assay type: physicochemical; settings: pH 7.4, 48 h
Summary of the method: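 Compound at 100 μM final (from 10 mM stock) in PBS pH 7.4 at 22 ± 1 °C; samples taken at 0, 24 and 48 h, mixed with acetonitrile/1% aq TFA 2:8, analysed by RP-HPLC at 220 nm.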

[20] = target: T3, Muscarinic acetylcholine receptor M2 (Homo sapiens)

Sequence of Muscarinic acetylcholine receptor M3 (P20309 whole entry): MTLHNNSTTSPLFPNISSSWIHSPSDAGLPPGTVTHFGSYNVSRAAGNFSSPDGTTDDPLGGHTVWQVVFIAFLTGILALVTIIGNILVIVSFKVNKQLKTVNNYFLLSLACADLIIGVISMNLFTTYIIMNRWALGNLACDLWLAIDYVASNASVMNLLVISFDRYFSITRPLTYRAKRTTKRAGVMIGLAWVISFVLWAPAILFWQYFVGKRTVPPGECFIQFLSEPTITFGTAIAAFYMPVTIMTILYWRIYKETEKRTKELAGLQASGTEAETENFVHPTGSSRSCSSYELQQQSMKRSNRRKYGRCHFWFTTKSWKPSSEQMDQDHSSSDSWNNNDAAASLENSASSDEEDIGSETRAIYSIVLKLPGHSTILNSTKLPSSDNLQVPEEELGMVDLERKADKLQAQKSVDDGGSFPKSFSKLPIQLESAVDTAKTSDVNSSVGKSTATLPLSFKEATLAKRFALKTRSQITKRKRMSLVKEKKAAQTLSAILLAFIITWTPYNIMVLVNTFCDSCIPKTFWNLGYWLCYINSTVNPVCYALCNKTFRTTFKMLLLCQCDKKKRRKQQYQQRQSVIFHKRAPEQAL

Compound: CCC(=O)NCCNC(=O)CCc1c[nH]cn1
inhibition [1]: inactive | inhibition [2]: inactive

Compound: O=C1Nc2ccccc2N(C(=O)CN2CCN(CC(=O)N3c4ccccc4NC(=O)c4ccccc43)CC2)c2ccccc21
inhibition [10]: Active

Compound: Cc1c(Cl)c(OCC(=O)N2CCN(C)CC2)nc2sc(C(=O)NC3CC3)c(N)c12
pKb [20]: 5.77

Results, then the compound that gave them:

Kd [3]: 0.31 nM | Kd [4]: 0.31 nM | Kd [5]: 0.67 nM | Kd [6]: 0.91 nM | Ki ([7]; read-out: Ki): 0.41 nM | Kd [8]: 0.22 to 0.24 nM | Kd [9]: 0.2 nM
Compound: O=C(O)C(F)(F)F.O=C(O)C(F)(F)F.O=C(O)C(F)(F)F.O=C(O)C(F)(F)F.[3H]CC([3H])C(=O)NCc1cc(C(=O)NCCNC(=O)CCc2cn(CCCCC3CCN(CC(=O)N4c5ccccc5NC(=O)c5ccccc54)CC3)cn2)cc(C(=O)NCCNC(=O)CCc2cn(CCCCC3CCN(CC(=O)N4c5ccccc5NC(=O)c5ccccc54)CC3)cn2)c1 (stereo unspecified)

Ki [11]: 3.63 nM | Activity [12]: < 15% | Bmax (disintegrations/minute) [13]: 3800 | Ki [14]: 77.6 nM | Ki ([7]; read-out: pKi (converted)): 0.708 nM | Bmax (disintegrations/minute) [15]: 4900 | Ki [16]: 7.08 nM | Ki [17]: 200 nM | Activity [18]: > 60% | Stability [19]: Stable
Compound: CCC(=O)NC1CN(CCCCC2CCN(CC(=O)N3c4ccccc4NC(=O)c4ccccc43)CC2)CCN(CCCCC2CCN(CC(=O)N3c4ccccc4NC(=O)c4ccccc43)CC2)C1.O=C(O)C(F)(F)F.O=C(O)C(F)(F)F.O=C(O)C(F)(F)F.O=C(O)C(F)(F)F

Reference: ChEMBL document CHEMBL4049434, “Radiolabeled Dibenzodiazepinone-Type Antagonists Give Evidence of Dualsteric Binding at the M2 Muscarinic Acetylcholine Receptor” (J Med Chem, 2017)
